Each block holds one compound with its values, some of them ahead of it.
Tests used:
Shh signaling = details: cell lines, human primary keratinocytes, synthetic model of human skin; cited from earlier work
Shh-LIGHT2 cells = test: Cytotoxicity by Cell Titer Glo; format: cell-based; details: for Cytotoxicity: Shh-LIGHT2 cells, cytotoxic above the stated concentration; for cytotoxicity (in words): any concentration
How it was run: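 Cell Titer Glo luminescence in Shh-LIGHT2 Gli-reporter cells. Values are approximations read from concentration curves. Where compounds are cytotoxic, the Gli % ECmax is taken at the highest effective non-cytotoxic concentration.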

ShhN = ShhN (Homo sapiens, UniProt Q15465); test: Surface plasmon resonance; format: binding
ShhN, sequence (Q15465 24-197 limits assumed, species assumed): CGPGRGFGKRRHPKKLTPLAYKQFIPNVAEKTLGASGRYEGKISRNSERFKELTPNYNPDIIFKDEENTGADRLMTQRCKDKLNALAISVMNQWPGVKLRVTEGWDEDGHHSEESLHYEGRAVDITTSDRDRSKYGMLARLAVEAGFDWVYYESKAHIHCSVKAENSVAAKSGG
How it was run: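 Purified Sonic Hedgehog N-terminal peptide (ShhN) probed by surface plasmon resonance with test compound in PBS containing 5% (v/v) DMSO. Sensorgrams background-subtracted against DMSO. Binding expressed as KD in µM, with off-rates compared from the binding curves.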

[1] = tested on: Gli activity (Shh pathway) in Shh-LIGHT2 cell line; test: Shh-LIGHT2 Gli-luciferase reporter assay; format: cell-based; details: for Gli repression / activity in Shh-LIGHT2 (in words): Shh-LIGHT2 cell line, concentrations ranging from 3.9 µM to 125 µM where stated
How it was run: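 Shh-LIGHT2 Gli-reporter cells stimulated with ShhN-conditioned DMEM containing 0.5% (v/v) calf serum, then exposed to test compound over a concentration series (3.9 to 125 µM where stated). Gli activity read by Bright Glo luciferase, and cytotoxicity by Cell Titer Glo. EC50 approximated from concentration curves. % ECmax is inhibition relative to cyclopamine's ECmax, or for cytotoxic compounds relative to the highest effective non-cytotoxic concentration.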

- apparent off-rate (ShhN; SPR, compared with the (2S, 6R) 13-membered homolog): significantly longer
SMILES: O=C(C[C@@H]1C/C=C/CCC(=O)O[C@H](c2ccccc2)CNC1=O)NCc1ccc(Cl)cc1 [(0, R, S) (2), robotnikinin]
- effect on Shh signaling (Shh signaling): blocks Shh signaling
- Cytotoxicity (Shh-LIGHT2 cells): none
- cytotoxicity (in words) (Shh-LIGHT2 cells): neither compound displayed differences in cytotoxicity at any concentration
- Binding / affinity for ShhN by SPR (in words) (ShhN; purified ShhN, PBS buffer with 5% (v/v) DMSO): bound purified ShhN in a stoichiometric manner
- Gli repression / activity in Shh-LIGHT2 (in words) [1]: strong concentration-dependent Gli repression
- % ECmax (footnote e) ([1]; taken relative to mock treatment (reporter values comparable to 6µM cyclopamine), cytotoxic compounds: highest effective non-cytotoxic concentration): 91% ^e

SMILES: O=C(C[C@H]1C/C=C/CCCC(=O)O[C@@H](c2ccccc2)CNC1=O)NCc1ccc(Cl)cc1 [(1, S, R) (3)]
- Cytotoxicity (Shh-LIGHT2 cells): none
- cytotoxicity (in words) (Shh-LIGHT2 cells): neither compound displayed differences in cytotoxicity at any concentration
- Gli repression / activity in Shh-LIGHT2 (in words) [1]: Gli suppression was ablated
